Measured values from article PMC2735267 (Neuropharmacology, 2009).
Where two headings read alike, the source gives them in different places. Marks after values point to notes of the source that are not given here.

What was measured:
[1] = tested on: α7* nAChR binding sites; type: in vivo, DBA/2J mice; conditions: for [125I]α-bungarotoxin binding: 3-IC 0.2 mg/kg/h iv 7 days; for [125I]α-bungarotoxin binding % change: 3-IC 0.2 mg/kg/h iv 7 days vs saline
[2] = target: β4*-nAChR (Mus musculus, UniProt Q8R493+Q8R4G9); test: biochemical; type: binding, C57BL/6J mice; conditions: read-out: [125I]epibatidine (β2 -/-) Ki; inferior colliculi, β2-/- mice; 200 pM ligand
[3] = tested on: cytisine-resistant [125I]epibatidine binding sites; conditions: for Cytisine-resistant [125I]epibatidine binding: 3-IC 0.2 mg/kg/h iv 7 days; for Cytisine-resistant [125I]epibatidine binding % change: 3-IC 0.2 mg/kg/h iv 7 days vs saline
[4] = tested on: β2 null mutant mice; test: 3-IC-induced hypothermia in β2 null mutant and wild-type mice; type: in vivo, mouse; conditions: 0.2 mg/kg ip
Summary of the method: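 Null mutants were backcrossed onto C57BL/6J for at least 10 generations, genotyped from tail DNA, and compared with wild-type mice (β2-/- n = 5; β4-/- n = 5). Test compound was given at 0.2 mg/kg IP in 10 µl/g body weight. Rectal temperature was taken every 5 minutes with a peanut-oil-lubricated probe inserted 1.5 cm. Data are mean ± SEM, analysed by repeated-measures ANOVA (time × genotype).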

[5] = tested on: C57BL/6J mice; test: 3-IC-induced hypothermia; type: in vivo, mouse
[6] = inferior colliculus (externall)
[7] = superior colliculus (optic nerve)
[8] = superior colliculus (sup. gray)
[9] = supramammillary hypothalamic nucleus
[10] = ventrolateral geniculate nucleus
[11] = dorsolateral geniculate nucleus

Sequence of β4*-nAChR (Q8R493 21-495): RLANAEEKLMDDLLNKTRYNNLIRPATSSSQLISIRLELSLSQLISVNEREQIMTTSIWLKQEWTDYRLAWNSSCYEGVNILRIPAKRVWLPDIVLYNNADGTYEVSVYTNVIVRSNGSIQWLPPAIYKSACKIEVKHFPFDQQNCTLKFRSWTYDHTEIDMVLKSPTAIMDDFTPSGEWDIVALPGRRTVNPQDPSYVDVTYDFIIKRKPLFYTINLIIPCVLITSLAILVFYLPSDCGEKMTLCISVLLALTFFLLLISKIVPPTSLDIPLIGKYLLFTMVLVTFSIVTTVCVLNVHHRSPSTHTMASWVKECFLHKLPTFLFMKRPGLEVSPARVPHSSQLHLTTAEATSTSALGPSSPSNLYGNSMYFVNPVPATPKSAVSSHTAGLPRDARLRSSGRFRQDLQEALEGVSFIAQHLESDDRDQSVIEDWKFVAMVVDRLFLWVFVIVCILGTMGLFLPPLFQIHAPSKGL
Sequence of β4*-nAChR (Q8R4G9 26-499): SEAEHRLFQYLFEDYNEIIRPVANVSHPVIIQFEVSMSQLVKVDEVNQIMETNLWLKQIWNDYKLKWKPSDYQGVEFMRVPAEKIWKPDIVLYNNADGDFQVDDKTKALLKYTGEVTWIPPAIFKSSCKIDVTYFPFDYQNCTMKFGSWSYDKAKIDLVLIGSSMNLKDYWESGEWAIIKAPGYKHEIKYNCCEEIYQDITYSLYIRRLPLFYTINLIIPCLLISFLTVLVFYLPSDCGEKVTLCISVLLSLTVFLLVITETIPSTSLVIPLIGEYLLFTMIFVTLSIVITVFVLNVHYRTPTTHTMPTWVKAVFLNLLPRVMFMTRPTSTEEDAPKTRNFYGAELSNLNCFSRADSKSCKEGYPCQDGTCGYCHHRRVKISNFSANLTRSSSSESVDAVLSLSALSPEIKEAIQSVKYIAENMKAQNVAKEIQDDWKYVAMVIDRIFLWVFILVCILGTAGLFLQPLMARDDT

## O=c1c(I)ccc2n1C[C@@H]1CNC[C@H]2C1 [3-IC, 3-iodocytisine]
[1]; caudate putamen
  [125I]α-bungarotoxin binding: 19.6 ± 2.3 fmol/mg
  [125I]α-bungarotoxin binding % change: 65.8%
[1]; caudate putamen, listed as 3-iodocytisine
  [125I]α-bungarotoxin binding % change: 65.8 * %
[1]; cingulate cortex
  [125I]α-bungarotoxin binding: 6.3 ± 1.4 fmol/mg
  [125I]α-bungarotoxin binding % change: 11.7%
[1]; dentate gyrus (granular layer)
  [125I]α-bungarotoxin binding: 11.7 ± 1.2 fmol/mg
  [125I]α-bungarotoxin binding % change: 63.5%
[1]; hippocampus (CA1-3)
  [125I]α-bungarotoxin binding: 10.2 ± 0.8 fmol/mg
  [125I]α-bungarotoxin binding % change: 77.5%
[1]; hippocampus (CA1-3), listed as 3-iodocytisine
  [125I]α-bungarotoxin binding % change: 77.5 ** %
[1]; inferior colliculus (central)
  [125I]α-bungarotoxin binding: 37.6 ± 4.2 fmol/mg
  [125I]α-bungarotoxin binding % change: 21.7%
[1]; inferior colliculus (dorsal)
  [125I]α-bungarotoxin binding: 21.7 ± 3.7 fmol/mg
  [125I]α-bungarotoxin binding % change: 14.4%
[1]; [6]
  [125I]α-bungarotoxin binding: 23.5 ± 4.1 fmol/mg
  [125I]α-bungarotoxin binding % change: 33.1%
[1]; interpeduncular nucleus
  [125I]α-bungarotoxin binding: 23.5 ± 1.4 fmol/mg
  [125I]α-bungarotoxin binding % change: 26.2 * %
[1]; medial habenula
  [125I]α-bungarotoxin binding: 11.6 ± 1.0 fmol/mg
  [125I]α-bungarotoxin binding % change: 26.4%
[1]; nucleus accumbens
  [125I]α-bungarotoxin binding: 6.8 ± 0.7 fmol/mg
  [125I]α-bungarotoxin binding % change: 81.2%
[1]; nucleus accumbens, listed as 3-iodocytisine
  [125I]α-bungarotoxin binding % change: 81.2 ** %
[1]; parietal cortex (layers 1-3)
  [125I]α-bungarotoxin binding: 5.9 ± 0.3 fmol/mg
  [125I]α-bungarotoxin binding % change: 79.3 ** %
[1]; parietal cortex (layers 4-6)
  [125I]α-bungarotoxin binding: 7.8 ± 0.4 fmol/mg
  [125I]α-bungarotoxin binding % change: 74.4 ** %
[1]; retrosplenial Cortex
  [125I]α-bungarotoxin binding: 4.8 ± 0.4 fmol/mg
  [125I]α-bungarotoxin binding % change: 21.2%
[1]; subiculum
  [125I]α-bungarotoxin binding: 7.1 ± 0.7 fmol/mg
  [125I]α-bungarotoxin binding % change: 22.0%
[1]; substantia nigra
  [125I]α-bungarotoxin binding: 7.9 ± 0.9 fmol/mg
  [125I]α-bungarotoxin binding % change: 29.5%
[1]; [7]
  [125I]α-bungarotoxin binding: 11.5 ± 0.5 fmol/mg
  [125I]α-bungarotoxin binding % change: 44.2 ** %
[1]; [8]
  [125I]α-bungarotoxin binding: 23.1 ± 0.8 fmol/mg
  [125I]α-bungarotoxin binding % change: 34.7 ** %
[1]; [9]
  [125I]α-bungarotoxin binding: 12.1 ± 1.2 fmol/mg
  [125I]α-bungarotoxin binding % change: 24.4%
[1]; ventral tegmental area
  [125I]α-bungarotoxin binding: 5.2 ± 0.4 fmol/mg
  [125I]α-bungarotoxin binding % change: 40.5%
[1]; ventral tegmental area, listed as 3-iodocytisine
  [125I]α-bungarotoxin binding % change: 40.5 * %
[1]; [10]
  [125I]α-bungarotoxin binding: 18.1 ± 1.2 fmol/mg
  [125I]α-bungarotoxin binding % change: 30.2 * %
[1]; zona incerta
  [125I]α-bungarotoxin binding: 11.1 ± 1.0 fmol/mg
  [125I]α-bungarotoxin binding % change: 52.1%
[1]; zona incerta, listed as 3-iodocytisine
  [125I]α-bungarotoxin binding % change: 52.1 * %
[2]
  Ki: 250 ± 40 pM
[3]; anterior olfactory nucleus
  Cytisine-resistant [125I]epibatidine binding: 13.27 ± 2.48 fmol/mg
[3]; anteromedial thalamic nucleus
  Cytisine-resistant [125I]epibatidine binding: 3.97 ± 0.25 fmol/mg
  Cytisine-resistant [125I]epibatidine binding % change: 22.0%
[3]; autoradiography, 0.2 mg/kg/h iv 7 days
  cytisine-resistant [125I]epibatidine sites after chronic treatment: not affected
[3]; caudate putamen
  Cytisine-resistant [125I]epibatidine binding: 2.39 ± 0.29 fmol/mg
  Cytisine-resistant [125I]epibatidine binding % change: 18.2%
[3]; cingulate cortex
  Cytisine-resistant [125I]epibatidine binding: 1.25 ± 0.13 fmol/mg
  Cytisine-resistant [125I]epibatidine binding % change: 26.9%
[3]; dentate gyrus (granular layer)
  Cytisine-resistant [125I]epibatidine binding: 1.15 ± 0.06 fmol/mg
  Cytisine-resistant [125I]epibatidine binding % change: 17.3%
[3]; [11]
  Cytisine-resistant [125I]epibatidine binding: 9.89 ± 0.66 fmol/mg
  Cytisine-resistant [125I]epibatidine binding % change: -2.8%
[3]; dorsomedial thalamic nucleus
  Cytisine-resistant [125I]epibatidine binding: 3.78 ± 0.50 fmol/mg
  Cytisine-resistant [125I]epibatidine binding % change: 5.3%
[3]; fasciculus retroflexus
  Cytisine-resistant [125I]epibatidine binding: 63.47 ± 4.86 fmol/mg
  Cytisine-resistant [125I]epibatidine binding % change: 3.1%
[3]; hippocampus (CA1-3)
  Cytisine-resistant [125I]epibatidine binding: 0.98 ± 0.06 fmol/mg
  Cytisine-resistant [125I]epibatidine binding % change: 20.2%
[3]; inferior colliculus (central)
  Cytisine-resistant [125I]epibatidine binding: 4.00 ± 1.42 fmol/mg
  Cytisine-resistant [125I]epibatidine binding % change: 68.2%
[3]; inferior colliculus (dorsal)
  Cytisine-resistant [125I]epibatidine binding: 10.17 ± 2.62 fmol/mg
  Cytisine-resistant [125I]epibatidine binding % change: 67.7%
[3]; inferior colliculus (external)
  Cytisine-resistant [125I]epibatidine binding: 2.55 ± 0.19 fmol/mg
  Cytisine-resistant [125I]epibatidine binding % change: 24.2%
[3]; interpeduncular nucleus
  Cytisine-resistant [125I]epibatidine binding: 211.95 ± 31.83 fmol/mg
[3]; medial geniculate nucleus
  Cytisine-resistant [125I]epibatidine binding: 4.43 ± 0.80 fmol/mg
  Cytisine-resistant [125I]epibatidine binding % change: 38.1%
[3]; medial habenula
  Cytisine-resistant [125I]epibatidine binding: 282.84 ± 31.53 fmol/mg
  Cytisine-resistant [125I]epibatidine binding % change: -13.5%
[3]; nucleus accumbens
  Cytisine-resistant [125I]epibatidine binding: 1.95 ± 0.21 fmol/mg
  Cytisine-resistant [125I]epibatidine binding % change: 12.9%
[3]; olfactory tubercle
  Cytisine-resistant [125I]epibatidine binding: 2.9 ± 0.5 fmol/mg
  Cytisine-resistant [125I]epibatidine binding % change: -17.1%
[3]; optic tract
  Cytisine-resistant [125I]epibatidine binding: 1.75 ± 0.22 fmol/mg
  Cytisine-resistant [125I]epibatidine binding % change: 26.1%
[3]; parietal cortex (layers 1-3)
  Cytisine-resistant [125I]epibatidine binding: 0.62 ± 0.06 fmol/mg
  Cytisine-resistant [125I]epibatidine binding % change: 24.6%
[3]; parietal cortex (layers 4-6)
  Cytisine-resistant [125I]epibatidine binding: 1.29 ± 0.07 fmol/mg
  Cytisine-resistant [125I]epibatidine binding % change: 45.9%
[3]; retrosplenial Cortex
  Cytisine-resistant [125I]epibatidine binding: 1.63 ± 0.11 fmol/mg
  Cytisine-resistant [125I]epibatidine binding % change: 35.8%
[3]; subiculum
  Cytisine-resistant [125I]epibatidine binding: 1.89 ± 0.10 fmol/mg
[3]; substantia nigra
  Cytisine-resistant [125I]epibatidine binding: 1.6 ± 0.2 fmol/mg
  Cytisine-resistant [125I]epibatidine binding % change: 6.7%
[3]; [7]
  Cytisine-resistant [125I]epibatidine binding: 3.21 ± 0.14 fmol/mg
  Cytisine-resistant [125I]epibatidine binding % change: 0.5%
[3]; [8]
  Cytisine-resistant [125I]epibatidine binding: 11.25 ± 0.12 fmol/mg
  Cytisine-resistant [125I]epibatidine binding % change: 10.8%
[3]; ventral tegmental area
  Cytisine-resistant [125I]epibatidine binding: 3.4 ± 0.69 fmol/mg
  Cytisine-resistant [125I]epibatidine binding % change: 20.5%
[3]; ventromedial thalamic nucleus
  Cytisine-resistant [125I]epibatidine binding: 3.29 ± 0.46 fmol/mg
  Cytisine-resistant [125I]epibatidine binding % change: 13.4%
[3]; zona incerta
  Cytisine-resistant [125I]epibatidine binding: 2.34 ± 0.22 fmol/mg
[4]; β2+/+ mice
  maximal 3-IC induced hypothermia (decrease of temperature): 9.8 ± 0.76 °C
[4]; β2-/- mice
  maximal 3-IC induced hypothermia (decrease of temperature): 8.4 ± 1 °C
[5]; 0.2 mg/kg ip acute
  decrease of basal temperature: 9.2 ± 1.13 °C
[5]; 1 mg/kg ip
  maximal temperature decrease: 13.3 ± 0.9 °C
[5]; hexamethonium experiment, 3-IC 0.2 mg/kg
  maximal 3-IC-induced hypothermia after saline pretreatment: 9.25 ± 0.76 °C
[5]; ip, maximal drop in temperature
  ED50 for hypothermia: 0.16 ± 0.03 mg/kg
[5]; mecamylamine experiment, 3-IC 0.2 mg/kg ip
  3-IC-induced hypothermia after saline pretreatment: 9.25 ± 0.76 °C
